Measurements published in ChEMBL document CHEMBL4765452, “Discovery of (E)-N-(4-methyl-5-(3-(2-(pyridin-2-yl)vinyl)-1H-indazol-6-yl)thiazol-2-yl)-2-(4-methylpiperazin-1-yl)acetamide (IHMT-TRK-284) as a novel orally available type II TRK kinase inhibitor capable of overcoming multiple resistant mutants” (Eur J Med Chem, 2020).
Activity calls are given as the source filed them. The rule behind the calls is not given here.

Assays:
[1] = target: T1, BDNF/NT-3 growth factors receptor (Homo sapiens, UniProt Q16620); assay: Inhibition of TEL fused TRKB (unknown origin) transfected in mouse BAF3 cells assessed as growth inhibition after 72 hrs by CCK8 assay; assay type: cell-based
In short: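 TEL-fusion isogenic BaF3 lines were built in-house and grown in RPMI 1640 with 10% FBS and 1% penicillin/streptomycin at 37 °C under 5% CO2. Cells were spun down before use.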
Target sequence in this assay (Q16620 32-822 limits assumed): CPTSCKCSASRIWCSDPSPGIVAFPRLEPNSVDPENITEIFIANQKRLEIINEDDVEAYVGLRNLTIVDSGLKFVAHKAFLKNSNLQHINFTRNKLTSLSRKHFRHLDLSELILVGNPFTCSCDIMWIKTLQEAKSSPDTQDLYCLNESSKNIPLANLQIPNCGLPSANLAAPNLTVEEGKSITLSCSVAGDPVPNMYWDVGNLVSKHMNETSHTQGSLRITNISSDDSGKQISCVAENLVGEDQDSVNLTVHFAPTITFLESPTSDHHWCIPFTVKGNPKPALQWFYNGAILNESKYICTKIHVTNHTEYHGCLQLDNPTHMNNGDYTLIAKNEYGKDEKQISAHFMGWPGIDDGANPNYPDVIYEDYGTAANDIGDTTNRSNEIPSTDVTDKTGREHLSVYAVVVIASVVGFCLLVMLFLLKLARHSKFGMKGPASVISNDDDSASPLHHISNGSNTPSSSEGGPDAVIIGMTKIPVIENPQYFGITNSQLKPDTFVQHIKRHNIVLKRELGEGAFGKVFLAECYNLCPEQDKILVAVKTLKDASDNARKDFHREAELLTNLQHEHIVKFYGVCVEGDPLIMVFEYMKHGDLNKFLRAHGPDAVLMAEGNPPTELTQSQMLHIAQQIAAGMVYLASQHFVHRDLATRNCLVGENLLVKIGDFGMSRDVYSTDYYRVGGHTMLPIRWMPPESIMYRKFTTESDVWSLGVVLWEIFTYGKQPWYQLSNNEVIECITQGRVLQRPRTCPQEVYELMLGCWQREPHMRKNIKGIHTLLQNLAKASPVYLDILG

[2] = target: T2, High affinity nerve growth factor receptor (Homo sapiens, UniProt P04629); assay: Inhibition of LMNA fused TRKA (unknown origin) transfected in mouse BAF3 cells assessed as growth inhibition after 72 hrs by CCK8 assay; assay type: cell-based
[3] = system: High affinity nerve growth factor receptor (Homo sapiens), P04629 [G667C]; assay: Inhibition of LMNA fused TRKA G667C mutant (unknown origin) transfected in mouse BAF3 cells assessed as growth inhibition after 72 hrs by CCK8 assay; assay type: cell-based
In short: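 TEL- or LMNA-fusion isogenic BaF3 lines grown in RPMI 1640 with 10% FBS and 1% penicillin/streptomycin at 37 °C, 5% CO₂; suspension cells collected by spinning at 800 rpm for 4 min before use; growth inhibition scored as GI₅₀.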

[4] = target: T1, BDNF/NT-3 growth factors receptor; assay: Inhibition of human TRKB assessed as remaining enzyme activity at 1 uM by Kinomescan method relative to control
Target sequence in this assay (Q16620 32-822 limits assumed): as above

[5] = target: T1, BDNF/NT-3 growth factors receptor; assay: Inhibition of human TRKB by Z-LYTE or ADP-Glo assay
In short: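 Purified kinase proteins tested biochemically in Z'LYTE or ADP-Glo format.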
Target sequence in this assay (Q16620 whole entry, the tested form may be a part): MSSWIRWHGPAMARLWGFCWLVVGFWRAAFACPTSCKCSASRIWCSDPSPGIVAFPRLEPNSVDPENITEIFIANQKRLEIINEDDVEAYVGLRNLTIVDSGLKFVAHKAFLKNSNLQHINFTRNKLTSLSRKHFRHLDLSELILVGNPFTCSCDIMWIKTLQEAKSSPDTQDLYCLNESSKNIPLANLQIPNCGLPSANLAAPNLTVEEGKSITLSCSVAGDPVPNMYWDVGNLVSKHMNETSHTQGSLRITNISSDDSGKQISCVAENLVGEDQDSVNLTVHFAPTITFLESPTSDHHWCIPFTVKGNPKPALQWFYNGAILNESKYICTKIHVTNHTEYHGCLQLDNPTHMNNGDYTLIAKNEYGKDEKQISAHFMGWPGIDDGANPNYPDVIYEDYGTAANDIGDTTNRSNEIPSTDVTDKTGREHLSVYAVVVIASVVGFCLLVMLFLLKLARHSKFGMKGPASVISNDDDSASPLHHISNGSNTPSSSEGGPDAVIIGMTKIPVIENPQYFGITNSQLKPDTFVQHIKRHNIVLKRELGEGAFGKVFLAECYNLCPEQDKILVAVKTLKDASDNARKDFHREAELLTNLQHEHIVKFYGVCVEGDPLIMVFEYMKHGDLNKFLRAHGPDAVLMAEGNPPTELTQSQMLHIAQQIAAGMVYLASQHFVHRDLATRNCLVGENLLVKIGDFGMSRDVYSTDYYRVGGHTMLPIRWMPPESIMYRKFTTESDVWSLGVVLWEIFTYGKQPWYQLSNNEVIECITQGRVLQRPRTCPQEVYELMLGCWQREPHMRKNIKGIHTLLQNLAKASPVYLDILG

[6] = target: T1, BDNF/NT-3 growth factors receptor; assay: Inhibition of TEL fused wild type TRKB (unknown origin) transfected in mouse BaF3 cells assessed as reduction in phosphorylation at Y515 residue after 2 hrs by Western blot analysis; assay type: cell-based
In short: (§1)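 Isogenic BaF3 lines, made in-house, grown in RPMI 1640 with 10% FBS and 1% penicillin/streptomycin at 37 °C under 5% CO2. Serially diluted compound added for 2 h. Cells collected and lysed, and lysates analysed by western blotting for phospho-TRK. EC50 derived from the blots.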
Target sequence in this assay (Q16620 whole entry, the tested form may be a part): as above

[7] = target: High affinity nerve growth factor receptor (Homo sapiens, UniProt P04629, G667C); assay: Inhibition of LMNA fused TRKA G667C mutant (unknown origin) transfected in mouse BaF3 cells assessed as reduction in phosphorylation at Y490 residue after 2 hrs by Western blot analysis; assay type: cell-based; in short: as §1
[8] = Antiproliferative activity against human KM-12-LUC cells harboring […] fused TRKA assessed as growth inhibition after 72 hrs by CCK8 assay; assay type: functional; settings: KM12-Luc
In short: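 KM-12-LUC cells seeded at 3 × 10⁴ cells/mL, incubated overnight at 37 °C, 5% CO₂, then medium replaced with fresh medium containing a range of compound concentrations for 72 h; viability read by CCK-8 absorbance at 450 nm, normalized to DMSO control, GI₅₀ from curve fitting.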

[9] = target: T2, High affinity nerve growth factor receptor; assay: Inhibition of TRKA in human KM-12-LUC cells assessed as reduction in TRKA phosphorylation at Y490 residue at 0.01 uM after 2 hrs by Western blot analysis; assay type: cell-based; settings: KM12-Luc
In short: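 KM-12-LUC cells cultured in RPMI 1640 with 10% FBS and 1% penicillin/streptomycin. Serially diluted compound applied for 2 h. Cells collected and lysed, and lysates analysed by western blotting for phospho-TRKA Y490, AKT T308/S473 and ERK1/2 T202/Y204.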

[10] = Apparent volume of distribution in mouse at 10 mg/kg, po; assay type: ADME, organism-based; settings: in vivo
[11] = AUC (0 to t) in Sprague-Dawley rat at 10 mg/kg, po; assay type: ADME, organism-based; design: dose 10 mg/kg; settings: in vivo
In short: (§2)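 Intravenous and oral arms were run in parallel in each species (mice, Sprague Dawley rats, beagle dogs). Exposure is reported as AUC0-t in ng/mL·h.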

[12] = Tmax in Sprague-Dawley rat at 1 mg/kg, iv; assay type: ADME, organism-based; settings: in vivo
In short: (§3)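 Single-dose PK in mice, Sprague Dawley rats and beagle dogs, given i.v. (1 mg/kg) or p.o. (10 mg/kg mice and rats; 5 mg/kg dogs). AUC0-t, T1/2, Tmax and oral bioavailability (F) derived from plasma profiles.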

[13] = Tmax in Sprague-Dawley rat at 10 mg/kg, po; assay type: ADME, organism-based; settings: in vivo; in short: as §3
[14] = Half life in Sprague-Dawley rat at 10 mg/kg, po; assay type: ADME, organism-based; settings: in vivo
[15] = Apparent clearance in Sprague-Dawley rat at 10 mg/kg, po; assay type: ADME, organism-based; settings: in vivo, read-out: CLz/F (converted)
[16] = Oral bioavailability in Sprague-Dawley rat at 10 mg/kg; assay type: ADME, organism-based; settings: in vivo; in short: as §3
[17] = AUC (0 to t) in Beagle dog at 1 mg/kg, iv; assay type: ADME, organism-based, Canis lupus familiaris; design: dose 1 mg/kg; settings: in vivo; in short: as §2
[18] = Tmax in Beagle dog at 1 mg/kg, iv; assay type: ADME, organism-based, Canis lupus familiaris; settings: in vivo; in short: as §3
[19] = Cmax in Beagle dog at 5 mg/kg, po; assay type: ADME, organism-based, Canis lupus familiaris; design: route oral, dose 5 mg/kg; settings: in vivo
BaF3 [20] = assay: Antitumor activity against mouse BAF3 cells harboring TEL fused TRKA allografted in nude mouse assessed as tumor growth inhibition at 80 mg/kg, po administered once daily for 10 days relative to control; assay type: functional; settings: 240 h, time 10 day, read-out: TGI
In short: (§4)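 Nu/nu mice given 1 million BaF3 cells (TEL-TRKA, TEL-TRKB, TEL-TRKC, LMNA-TRKA-F589L or LMNA-TRKA-G667S) in DMEM, 1:1 with matrigel, injected subcutaneously into the right flank; oral gavage began at 200–400 mm³, 5 mice per group, compound in 0.5% methylcellulose/0.4% Tween 80 in ddH₂O, 10 days; tumor volume [(W²×L)/2] and body weight recorded daily; TGI versus vehicle.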

BaF3 [21] = assay: Antitumor activity against mouse BAF3 cells harboring LMNA fused TRKA-G667S mutant allografted in nude mouse assessed as tumor growth inhibition at 40 mg/kg, po administered twice daily for 10 days relative to control; assay type: functional; settings: 240 h, time 10 day, read-out: TGI; in short: as §4
[22] = Toxicity in mouse xenografted with mouse BAF3 cells harboring TEL fused TRKB assessed as effect on body weight at 40 to 80 mg/kg, po administered once daily for 10 days; assay type: organism-based; settings: in vivo, 240 h, dose 40-80 mg/kg/day, time 10 day
In short: (§5)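 nu/nu mice were given subcutaneous right-flank implants in 1:1 DMEM/matrigel: 1 million BaF3 fusion cells or 5 million KM-12-LUC cells. Oral gavage started at 150–200 mm3 (xenograft) or 200–400 mm3 (allograft). Dosing used 40 or 80 mg/kg in HKI vehicle (0.5% methylcellulose/0.4% Tween 80 in ddH2O), with 5 mice per group. Body weight was recorded daily and behaviour observed.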

[23] = Toxicity in mouse xenografted with mouse BAF3 cells harboring […] TRKA-F589L mutant assessed as effect on body weight at 40 to 80 mg/kg, po administered once daily for 10 days; assay type: organism-based; settings: in vivo, 240 h, dose 40-80 mg/kg/day, time 10 day; in short: as §5
BaF3 [24] = assay: Antitumor activity against mouse BAF3 cells harboring TEL fused TRKC allografted in nude mouse assessed as tumor growth inhibition administered orally once daily for 10 days; assay type: functional, cell-based; settings: dose 40-80 mg/kg/day, time 10.0 day; in short: as §4
KM12-Luc = assay: Antitumor activity against human […] cells xenografted in nude mouse assessed as tumor growth inhibition administered orally once daily for 10 days relative to control; assay type: functional, cell-based; settings: dose 40-80 mg/kg/day, time 10.0 day
In short: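 Nu/nu mice given 5 million KM-12-LUC cells in DMEM, 1:1 with matrigel, injected subcutaneously into the right flank; oral gavage started at tumor size 150–200 mm³, 5 mice per group, compound in 0.5% methylcellulose/0.4% Tween 80 in ddH₂O; body weight and tumor volume [(W²×L)/2] measured daily; TGI versus vehicle.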

T2 sequence (P04629 33-796 limits assumed): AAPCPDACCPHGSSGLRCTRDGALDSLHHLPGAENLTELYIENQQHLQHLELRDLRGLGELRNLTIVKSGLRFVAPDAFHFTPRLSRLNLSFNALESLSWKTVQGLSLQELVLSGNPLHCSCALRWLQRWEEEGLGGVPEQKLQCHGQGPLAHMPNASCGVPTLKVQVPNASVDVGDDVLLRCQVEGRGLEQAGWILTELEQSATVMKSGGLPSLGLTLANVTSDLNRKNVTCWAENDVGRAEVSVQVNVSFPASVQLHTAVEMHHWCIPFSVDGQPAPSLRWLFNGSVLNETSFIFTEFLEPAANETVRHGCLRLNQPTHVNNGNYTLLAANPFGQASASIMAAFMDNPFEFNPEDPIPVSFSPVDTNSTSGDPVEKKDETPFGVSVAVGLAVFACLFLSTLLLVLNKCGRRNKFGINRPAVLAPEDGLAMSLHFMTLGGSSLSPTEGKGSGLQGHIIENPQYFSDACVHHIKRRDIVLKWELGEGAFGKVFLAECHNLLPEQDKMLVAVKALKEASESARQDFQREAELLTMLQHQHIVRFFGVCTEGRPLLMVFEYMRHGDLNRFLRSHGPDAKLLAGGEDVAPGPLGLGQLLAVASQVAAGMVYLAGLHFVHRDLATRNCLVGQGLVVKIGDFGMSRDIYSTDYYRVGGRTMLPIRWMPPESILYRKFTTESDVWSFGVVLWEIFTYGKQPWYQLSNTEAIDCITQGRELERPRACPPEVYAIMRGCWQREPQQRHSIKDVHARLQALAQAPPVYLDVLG
Sequence of High affinity nerve growth factor receptor (Homo sapiens, UniProt P04629, G667C) (P04629 33-796 G667C limits assumed): as the sequence (P04629 33-796 limits assumed) above, with G635C counted along it
Sequence of High affinity nerve growth factor receptor (Homo sapiens), P04629 [G667C] (P04629 whole entry G667C, looked up, the tested form may be a part): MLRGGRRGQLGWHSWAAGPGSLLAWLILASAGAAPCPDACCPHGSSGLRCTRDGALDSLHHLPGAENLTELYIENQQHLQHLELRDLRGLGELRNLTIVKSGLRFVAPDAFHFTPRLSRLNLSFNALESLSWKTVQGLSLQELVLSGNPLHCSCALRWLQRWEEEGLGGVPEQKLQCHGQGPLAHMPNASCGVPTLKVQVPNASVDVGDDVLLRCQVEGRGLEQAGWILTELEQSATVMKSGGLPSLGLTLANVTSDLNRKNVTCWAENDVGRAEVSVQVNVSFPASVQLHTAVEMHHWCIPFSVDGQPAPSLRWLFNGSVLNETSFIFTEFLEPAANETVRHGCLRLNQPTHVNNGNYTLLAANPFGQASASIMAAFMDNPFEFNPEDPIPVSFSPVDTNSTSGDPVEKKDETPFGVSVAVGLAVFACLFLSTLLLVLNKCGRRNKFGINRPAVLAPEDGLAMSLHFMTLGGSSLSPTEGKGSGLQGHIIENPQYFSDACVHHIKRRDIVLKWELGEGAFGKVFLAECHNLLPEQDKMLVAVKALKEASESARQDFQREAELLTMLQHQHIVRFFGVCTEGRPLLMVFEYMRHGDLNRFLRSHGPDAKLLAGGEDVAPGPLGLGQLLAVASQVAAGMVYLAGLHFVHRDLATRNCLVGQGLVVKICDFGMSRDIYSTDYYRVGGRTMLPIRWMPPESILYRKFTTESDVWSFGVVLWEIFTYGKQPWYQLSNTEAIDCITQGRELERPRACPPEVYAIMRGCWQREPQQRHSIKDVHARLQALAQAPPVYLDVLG

SMILES: Cc1nc(NC(=O)CN2CCN(C)CC2)sc1-c1ccc2c(/C=C/c3ccccn3)n[nH]c2c1
- GI50 [1]: 8.2 nM
- GI50 [2]: 7 nM
- GI50 [3]: 34 nM
- Activity [4]: 0.05%
- IC50 [5]: 0.71 nM
- EC50 [6]: 69 nM
- EC50 [7]: 67 nM
- GI50 [8]: 2 nM
- inhibition [9]: Active
- Vz [10]: 31.567 L/kg
- AUC(0-t) [11]: 952 ng·h/mL
- Tmax [12]: 1.8 min
- Tmax [13]: 4.7 h
- t1/2 [14]: 2.5 h
- CL/F [15]: 170 mL/min/kg
- bioavailability [16]: 26%
- AUC(0-t) [17]: 323 ng·h/mL
- Tmax [18]: 4.8 min
- Cmax [19]: 131 ng/mL
- inhibition in vivo at 80 mg/kg/day (BaF3 [20]): 67.5%
- inhibition in vivo at 40 mg/kg (BaF3 [21]): 64.9%
- Activity [22]: Non-Toxic
- Activity [23]: Non-Toxic
- Activity (BaF3 [24]): Dose-dependent effect
- Activity (KM12-Luc): Dose-dependent effect
